Calls of active or inactive are those of the source. The calls are words filed in the database; no cut-off is given here.
Legend:
[1] = test system: MCF7; experiment: Antiproliferative activity against human MCF7 cells assessed as cell viability measured after 4 days by MTT assay; assay type: functional, cell-based; settings: MCF7, 96 h
Outline: (§1)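 Leukemia/lymphoma cells (RPMI 1640, 10% FCS) resuspended at 1 × 10⁵ cells/mL with serial drug dilutions and read by MTT after 96 h at 37 °C. Solid-tumor cells (own media, 10% FCS) were seeded at 5 × 10⁴ cells/mL, allowed 16 h to adhere, then dosed and read by MTT 4 days later. IC50 was derived by linear regression of growth as % of untreated controls.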

[2] = test system: Calf thymus DNA; experiment: Binding affinity to calf thymus DNA assessed as hypochromism by UV-vis spectroscopy; settings: Bos taurus
[3] = test system: HT-29; experiment: Antiproliferative activity against human HT-29 cells assessed as cell viability measured after 4 days by MTT assay; assay type: functional, cell-based; settings: HT-29, 96 h; outline: as §1
[4] = test system: G-361; experiment: Antiproliferative activity against human G-361 cells assessed as cell viability measured after 4 days by MTT assay; assay type: functional, cell-based; settings: G-361, 96 h; outline: as §1
[5] = test system: CCRF-CEM; experiment: Antiproliferative activity against human CCRF-CEM cells assessed as cell viability measured after 4 days by MTT assay; assay type: functional, cell-based; settings: 96 h; outline: as §1
[6] = test system: DNA; experiment: Binding affinity at Escherichia coli pBR322 DNA assessed as unwinding of supercoiled DNA at 10 uM incubated for 10 mins in presence of human topoisomerase 1 by agarose gel based electrophoresis; assay type: nucleic-acid assay
Outline: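 Intercalation assay with relaxed pBR322 (300 ng) and 2 units human Topo I in 50 mM Tris-HCl pH 7.5, 2.5 mM MgCl₂, 0.5 mM DTT and 50 µg/mL BSA, run 10 min at 37 °C. Stopped by phenol/chloroform/isoamyl alcohol extraction. Products run on 1.2% agarose in TAE, 2 V/cm for 15 h, then EtBr-stained. EtBr served as control; three independent experiments.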

[7] = test system: ACHN; experiment: Antiproliferative activity against human ACHN cells assessed as cell viability measured after 4 days by MTT assay; assay type: functional, cell-based; settings: 96 h; outline: as §1
[8] = test system: Calf thymus DNA; experiment: Binding affinity to calf thymus DNA assessed as isosbestic point by UV-vis spectroscopy; assay type: nucleic-acid assay; settings: Bos taurus
Outline: (§2)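 ctDNA held at 0.2 mM in phosphate buffer pH 7 and titrated with drug from […]. UV-vis spectra recorded in a 1 cm quartz cuvette. Binding constant was taken by the mole-ratio method from optical density changes at 260 nm, using a double reciprocal plot.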

[9] = test system: Calf thymus DNA; experiment: Binding affinity to calf thymus DNA assessed as lamda max by UV-vis spectroscopy; assay type: nucleic-acid assay; settings: Bos taurus; outline: as §2
[10] = test system: Calf thymus DNA; experiment: Binding affinity to calf thymus DNA assessed as red shift by UV-vis spectroscopy; assay type: nucleic-acid assay; design: unit not given here; settings: Bos taurus; outline: as §2
[11] = test system: SK-MEL-28; experiment: Antiproliferative activity against human SKMEL-28 cells assessed as cell viability measured after 4 days by MTT assay; assay type: functional, cell-based; settings: SK-MEL-28, 96 h; outline: as §1
[12] = test system: CCRF-SB; experiment: Antiproliferative activity against human CCRF-SB cells assessed as cell viability measured after 4 days by MTT assay; assay type: functional, cell-based; settings: 96 h; outline: as §1
[13] = test system: HeLa; experiment: Antiproliferative activity against human HeLa cells assessed as cell viability measured after 4 days by MTT assay; assay type: functional, cell-based; settings: 96 h
Outline: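 Solid-tumor cells (own media, 10% FCS) were seeded at 5 × 10⁴ cells/mL, allowed 16 h to adhere, then dosed and read by MTT 4 days later. IC50 was derived by linear regression of growth as % of untreated controls.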

[14] = test system: MT4; experiment: Antiproliferative activity against human MT-4 cells assessed as cell viability measured after 4 days by MTT assay; assay type: functional, cell-based; settings: MT4, 96 h; outline: as §1

| Structure (SMILES) | IC50 [1] [µM] | Activity [2] [%] | IC50 [3] [µM] | IC50 [4] [µM] | IC50 [5] [µM] | Activity [6] | IC50 [7] [µM] | Activity [8] [nm] | Activity [9] | Activity [10] | IC50 [11] [µM] | IC50 [12] [µM] | IC50 [13] [µM] | IC50 [14] [µM] |
| --- | --- | --- | --- | --- | --- | --- | --- | --- | --- | --- | --- | --- | --- | --- |
| O=c1cc2oc3ccccc3nc-2c2cccnc12 | 0.23 | – | – | – | – | – | – | – | – | – | – | – | – | – |
| N[C@@H](CCCCNC(=O)c1ccc2oc3cc(=O)c4ncccc4c-3nc2c1)C(=O)O | 0.06 | 39 | 0.02 | 0.02 | 0.04 | Active | 0.05 | 310 | 436 | 440 | 0.04 | 0.08 | 0.05 | 0.09 |
| N[C@@H](CCCCNC(=O)c1ccc2nc3c4ncccc4c(=O)cc-3oc2c1)C(=O)O | 0.12 | 17 | 0.1 | 0.09 | 0.15 | – | 0.07 | 320 | 459 | 461 | 0.08 | 0.16 | 0.1 | 0.2 |
| O=c1cc2oc3ccccc3nc-2c2ncccc12 | 0.37 | – | 0.38 | 0.45 | 0.09 | – | 0.23 | – | – | – | 0.4 | 0.15 | 0.15 | 0.18 |
| N[C@@H](CCCCNC(=O)c1ccc2oc3cc(=O)c4cccnc4c-3nc2c1)C(=O)O | 0.12 | 17 | 0.12 | 0.03 | 0.15 | – | 0.1 | 275 | 441 | 446 | 0.1 | 0.1 | 0.15 | 0.15 |
| NCCCC[C@H](NC(=O)c1ccc2nc3c4ncccc4c(=O)cc-3oc2c1)C(=O)O | 0.05 | 26 | 0.1 | 0.05 | 0.017 | – | 0.06 | 297 | 451 | 455 | 0.06 | 0.08 | 0.05 | 0.2 |

Reference: ChEMBL document CHEMBL4706487, “Antitumor agents 7. Synthesis, antiproliferative activity and molecular modeling of new l-lysine-conjugated pyridophenoxazinones as potent DNA-binding ligands and topoisomerase IIα inhibitors” (Eur J Med Chem, 2020)
